Assay results as given in paper PMC6557127 (Journal of molecular and cellular cardiology, 2019).

How the values were obtained:
[1] = target: natriuretic peptide clearance receptor (NPRC), tagged with green fluorescence protein (UniProt P17342); test: AlphaScreen or HTRF
[2] = system: human renal fibroblasts (HRFs); test: Fibroblast proliferation quantified by cell counting, HRFs; format: cell-based; conditions: 10^−6 M, TGFβ−1 5 ng/ml, 72 hours, trypan blue, Cedex XS Analyzer (Supplemental Table 2)
Procedure, shortened: (§1)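 Fibroblasts at passages 4–8, purity checked by vimentin immunostaining, were counted, seeded in complete medium and held overnight at 37 °C, 5% CO2. Medium was replaced with fresh medium containing TGFβ-1 (5 ng/ml) alone or with test compound (10−8, 10−7 or 10−6 M) for 8 or 72 h. Cells were then trypsinized, stained with 0.2% trypan blue and counted on an automated analyzer.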

[3] = system: human renal fibroblasts (HRFs); test: Live-cell real-time proliferation imaging; format: cell-based; conditions: 10^−6 M, similar to vehicle (Supplemental Table 1)
[4] = system: human renal fibroblasts (HRFs); test: cGMP generation in human primary renal fibroblasts; format: cell-based
Procedure, shortened: (§2)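 Primary human cardiac and renal fibroblasts, checked for purity by vimentin staining, were used at passages 4–8. Cells grown to 80% confluency were treated for 10 min with buffer (HBSS, 0.1% BSA, 2 mM HEPES, 0.5 mM IBMX) alone or with test compound at 10−8, 10−7 or 10−6 M. Cells were washed in PBS and lysed in 0.1 M HCl, and intracellular cGMP was measured by ELISA.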

[5] = Blood pressure and renal function with acute IV infusion; format: in vivo, Fischer rats; conditions: mean ± SEM, n=4/group; for UV (urine flow): 60 min clearance; for UNaV (urinary sodium excretion rate): flame photometry; for GFR (glomerular filtration rate): inulin clearance; for ΔMAP (change in mean arterial pressure): normal rats
Procedure, shortened: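 Male Fischer rats (about 2 months, 200–250 g) under isoflurane (2–3% in oxygen) had jugular vein, carotid artery and bladder catheters. After 30 min equilibration with IV inulin and saline, test compound or 0.9% saline vehicle was infused IV with inulin for 75 min, including a 15 min lead-in. BP was recorded and urine collected over a 60 min clearance period. Urinary sodium was measured by flame photometry and inulin by anthrone; GFR was taken from inulin clearance. n=4/group.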

Plasma CNP-like levels = format: in vivo, Fischer rats; conditions: low, medium and high dose (4.55, 45.5, 455 pmol/kg/min) IV infusion 75 min, normal rats, RIA, n=4/group
Procedure, shortened: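 They then received a 75 min continuous IV infusion (15 min lead-in) of native peptide, analogue or 0.9% saline vehicle with inulin. Infusion rate was weight-adjusted. Blood was taken after the 60 min clearance period. A non-equilibrium RIA used a CNP-sequence antibody (standard curve 0.5–128 pg; <1% cross-reactivity with ANP, BNP).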

parental HEK293 cells = test: cGMP generation in parental; format: cell-based, human; conditions: levels similar to vehicle treatment (Supplemental Figure 2)
Procedure, shortened: (§3)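 HEK293 cells stably expressing human pGC-A or pGC-B, or parental cells, were kept in DMEM with 10% FBS and 250 ug/ml G418. Cells were grown overnight to 80–90% confluency. They were treated for 10 min with serial concentrations (10−10 to 10−6 M) in HBSS containing 0.1% BSA, 2 mM HEPES and 0.5 mM IBMX; buffer alone served as vehicle. After a PBS wash and lysis in 0.1 M HCl, intracellular cGMP was measured by ELISA.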

[6] = system: human cardiac fibroblasts (HCFs); test: Live-cell real-time proliferation imaging; format: cell-based; conditions: 10^−6 M, similar to vehicle (Supplemental Table 1)
human pGC-B receptor = target: T1, human pGC-B receptor (Homo sapiens, UniProt P20594); test: cGMP generation in HEK293 cells overexpressing human pGC-B; format: cell-based; conditions: 10 min; for cGMP generation in HEK293 pGC-B cells compared to vehicle: 10^−8.5 to 10^−6 M, 0.5 mM IBMX, intracellular cGMP ELISA, triplicate
T1 sequence (P20594 23-1047): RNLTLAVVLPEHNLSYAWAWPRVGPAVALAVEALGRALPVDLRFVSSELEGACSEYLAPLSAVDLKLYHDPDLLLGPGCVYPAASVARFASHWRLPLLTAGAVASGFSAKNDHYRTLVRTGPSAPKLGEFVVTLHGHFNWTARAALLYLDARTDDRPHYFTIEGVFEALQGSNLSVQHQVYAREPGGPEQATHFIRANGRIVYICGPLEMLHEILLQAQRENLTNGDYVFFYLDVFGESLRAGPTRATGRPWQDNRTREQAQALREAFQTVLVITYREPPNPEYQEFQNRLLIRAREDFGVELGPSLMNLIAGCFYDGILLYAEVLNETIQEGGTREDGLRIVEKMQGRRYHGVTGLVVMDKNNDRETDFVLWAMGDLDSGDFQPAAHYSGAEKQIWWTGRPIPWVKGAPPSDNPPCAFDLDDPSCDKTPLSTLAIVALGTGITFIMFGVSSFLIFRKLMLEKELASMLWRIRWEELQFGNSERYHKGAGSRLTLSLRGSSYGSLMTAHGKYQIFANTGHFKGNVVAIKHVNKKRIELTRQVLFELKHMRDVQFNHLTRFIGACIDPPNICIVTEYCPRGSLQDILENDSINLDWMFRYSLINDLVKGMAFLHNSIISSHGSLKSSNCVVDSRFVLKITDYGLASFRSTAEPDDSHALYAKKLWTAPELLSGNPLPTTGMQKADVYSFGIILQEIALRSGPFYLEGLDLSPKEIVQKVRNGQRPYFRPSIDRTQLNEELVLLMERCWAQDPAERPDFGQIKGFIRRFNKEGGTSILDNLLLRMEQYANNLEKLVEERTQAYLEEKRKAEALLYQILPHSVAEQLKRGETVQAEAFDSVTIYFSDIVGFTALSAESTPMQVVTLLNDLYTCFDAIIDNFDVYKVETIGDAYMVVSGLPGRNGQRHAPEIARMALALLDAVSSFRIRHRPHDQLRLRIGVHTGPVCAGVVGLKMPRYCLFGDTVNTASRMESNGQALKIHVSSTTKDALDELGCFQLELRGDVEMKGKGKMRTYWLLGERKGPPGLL
Procedure, shortened: as §3

[7] = system: human cardiac fibroblasts (HCFs); test: Differentiation to myofibroblasts; format: cell-based; conditions: 10^−6 M, TGFβ−1 5 ng/mL
Procedure, shortened: (§4)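 Fibroblasts were serum-starved in 0.01% FBS for 48 h, then given TGFβ-1 (5 ng/ml) with or without test compound (10−6 M) for 24, 48 and 72 h. For immunostaining, cells were fixed in 4% formaldehyde, permeabilised with 0.2% Triton X-100, and stained with anti-α-SMA (1:200, 4 °C overnight), a Texas Red secondary and DAPI; confocal images were scored as corrected total cell fluorescence. For western blots, NP-40 lysates were probed for α-SMA and normalised to GAPDH.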

[8] = system: human cardiac fibroblasts (HCFs); test: cGMP generation in human primary cardiac fibroblasts; format: cell-based; conditions: 10^−8, 10^−7 and 10^−6 M, 10 min, 0.5 mM IBMX, cGMP ELISA, vs vehicle
Procedure, shortened: as §2

[9] = system: human renal fibroblasts (HRFs); test: Differentiation to myofibroblasts; format: cell-based; conditions: 10^−6 M, TGFβ−1 5 ng/mL
Procedure, shortened: as §4

[10] = system: human cardiac fibroblasts (HCFs); test: Fibroblast proliferation quantified by cell counting, HCFs; format: cell-based; conditions: 10^−6 M, TGFβ−1 5 ng/ml, 72 hours, trypan blue, Cedex XS Analyzer (Supplemental Table 2)
Procedure, shortened: as §1

human pGC-A receptor = target: T2, human pGC-A receptor (Homo sapiens, UniProt P16066); test: cGMP generation in HEK293 cells overexpressing human pGC-A; format: cell-based; conditions: mean±SEM
T2 sequence (P16066 33-1061): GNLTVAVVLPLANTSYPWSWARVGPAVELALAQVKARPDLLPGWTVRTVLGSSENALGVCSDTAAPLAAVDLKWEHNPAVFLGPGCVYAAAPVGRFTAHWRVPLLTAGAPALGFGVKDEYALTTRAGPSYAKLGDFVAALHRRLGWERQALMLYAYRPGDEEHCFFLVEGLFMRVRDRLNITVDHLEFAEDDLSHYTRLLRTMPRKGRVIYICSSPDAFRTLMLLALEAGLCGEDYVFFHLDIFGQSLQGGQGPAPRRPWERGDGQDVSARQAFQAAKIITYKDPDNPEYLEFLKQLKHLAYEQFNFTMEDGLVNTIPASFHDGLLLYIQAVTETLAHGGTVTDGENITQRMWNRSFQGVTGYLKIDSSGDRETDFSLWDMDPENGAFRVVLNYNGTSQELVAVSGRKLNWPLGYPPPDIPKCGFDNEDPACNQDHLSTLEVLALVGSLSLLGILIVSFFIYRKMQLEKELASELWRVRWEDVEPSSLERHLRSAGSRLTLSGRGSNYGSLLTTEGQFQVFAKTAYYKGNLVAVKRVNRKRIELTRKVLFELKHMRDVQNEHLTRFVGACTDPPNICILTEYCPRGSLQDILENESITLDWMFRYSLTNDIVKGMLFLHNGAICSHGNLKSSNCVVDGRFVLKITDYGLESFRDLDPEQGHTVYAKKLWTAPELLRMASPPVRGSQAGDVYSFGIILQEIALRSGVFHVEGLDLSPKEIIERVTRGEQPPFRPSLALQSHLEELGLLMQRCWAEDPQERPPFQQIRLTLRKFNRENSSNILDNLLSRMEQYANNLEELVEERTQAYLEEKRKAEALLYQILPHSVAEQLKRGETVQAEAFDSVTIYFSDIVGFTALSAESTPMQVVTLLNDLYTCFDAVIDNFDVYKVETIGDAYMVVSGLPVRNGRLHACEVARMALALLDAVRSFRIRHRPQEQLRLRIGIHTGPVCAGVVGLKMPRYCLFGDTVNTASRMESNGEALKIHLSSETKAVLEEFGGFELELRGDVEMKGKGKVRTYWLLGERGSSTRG
Procedure, shortened: as §3

[11] = High = 455 pmol/kg/min IV infusion
[12] = Low = 4.55 pmol/kg/min IV infusion
[13] = Medium = 45.5 pmol/kg/min IV infusion
[14] = 48 and 72 hours (data not shown)
[15] = 24 hours, immunostaining and western blotting

natriuretic peptide clearance receptor (NPRC), tagged with green fluorescence protein, sequence (P17342 27-541): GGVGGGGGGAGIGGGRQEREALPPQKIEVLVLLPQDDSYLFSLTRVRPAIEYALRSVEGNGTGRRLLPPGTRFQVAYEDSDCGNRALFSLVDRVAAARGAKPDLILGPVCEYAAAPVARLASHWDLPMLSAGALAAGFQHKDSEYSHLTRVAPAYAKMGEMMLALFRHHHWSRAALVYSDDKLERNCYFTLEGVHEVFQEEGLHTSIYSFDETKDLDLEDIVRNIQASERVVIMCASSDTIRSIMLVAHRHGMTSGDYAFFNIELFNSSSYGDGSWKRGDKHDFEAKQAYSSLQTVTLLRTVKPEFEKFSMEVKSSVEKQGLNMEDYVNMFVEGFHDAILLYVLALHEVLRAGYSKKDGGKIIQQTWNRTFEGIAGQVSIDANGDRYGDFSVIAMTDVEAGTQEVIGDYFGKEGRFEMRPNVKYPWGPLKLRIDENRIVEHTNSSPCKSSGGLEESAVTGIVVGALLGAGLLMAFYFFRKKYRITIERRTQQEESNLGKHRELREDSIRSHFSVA

Row | Substance | UV (urine flow) [5, 11] [µL/min] | UNaV (urinary sodium excretion rate) [5, 11] [uEq/min] | GFR (glomerular filtration rate) [5, 11] [mL/min] | UV (urine flow) [5, 12] [µL/min] | UNaV (urinary sodium excretion rate) [5, 12] [uEq/min] | GFR (glomerular filtration rate) [5, 12] [mL/min] | ΔMAP (change in mean arterial pressure) [5, 12] [mmHg] | UV (urine flow) [5, 13] [µL/min] | UNaV (urinary sodium excretion rate) [5, 13] [uEq/min] | GFR (glomerular filtration rate) [5, 13] [mL/min] | ΔMAP (change in mean arterial pressure) [5, 13] [mmHg] | Plasma CNP-like levels (CLL) (Plasma CNP-like levels) | cGMP generation in parental HEK293 cells (parental HEK293 cells) | cGMP generation in HEK293 pGC-B cells compared to vehicle (human pGC-B receptor) | other results
1 | C53, the 53-AA intermediate form of proCNP processing (peptide) |  |  |  |  |  |  |  |  |  |  |  |  |  |  | AlphaScreen signal [1]: 200
2 | NH2 - DLRVDTKSRAAWARLLQEHPNARKYKGANKKGLSKGCFGLKLDRIGSMSGLGC – COOH [C53] | 13.5 ± 2.0 | 1.1±0.3 | 1.1 ± 0.2 | 13.3 ± 2.0 | 0.9±0.2 | 1.2 ± 0.1 | −0.5±1.0 | 11.3 ± 0.8 | 1.0±0.1 | 1.5 ± 0.1 | −1.4±1.1 | increased plasma CLL levels in a dose-dependent manner | did not generate cGMP | significant cGMP generation | TGFβ−1 induced HRFs proliferation by cell counting [2]: suppressed TGFβ−1 induced proliferation; HRFs proliferation in the absence of TGFβ−1 stimulation [3]: had no effect on proliferation; Intracellular cGMP in HRFs ([4]; 10^−8, 10^−7 and 10^−6 M, 10 min, 0.5 mM IBMX, cGMP ELISA, vs vehicle, dose-dependent): increased intracellular cGMP levels; cGMP values in HRFs compared to HCFs ([4]; ratio HRFs/HCFs): 16 fold; ΔMAP (change in mean arterial pressure) [5, 11]: −3.7±2.6 mmHg; HCFs proliferation in the absence of TGFβ−1 stimulation [6]: had no effect on proliferation; pGC-B receptor potency compared to CNP (human pGC-B receptor; HEK293 pGC-B cells, 10^−10 to 10^−6 M, cGMP ELISA): no difference observed; Reduction of differentiation of HCFs to myofibroblasts [7, 14]: not sustained; Differentiation of HCFs to myofibroblasts (α-SMA expression) [7, 15]: significantly reduced the differentiation; Intracellular cGMP in HCFs [8]: increased intracellular cGMP levels; Reduction of differentiation of HRFs to myofibroblasts [9, 14]: not sustained; Differentiation of HRFs to myofibroblasts (α-SMA expression) [9, 15]: significantly reduced the differentiation; TGFβ−1 induced HCFs proliferation by cell counting [10]: suppressed TGFβ−1 induced proliferation
3 | b-type natriuretic peptide [BNP] |  |  |  |  |  |  |  |  |  |  |  |  |  |  | cGMP in HEK293 pGC-A cells (human pGC-A receptor; 10^−6 M): 1028±73 pmol/mL; cGMP in HEK293 pGC-A cells (human pGC-A receptor; 10^−8 M): 385±66 pmol/mL; cGMP in HEK293 pGC-A cells (human pGC-A receptor; 10^−10 M): 5±1 pmol/mL
4 | NH2-GLSKGCFGLKLDRIGSMSGLGC-COOH [CNP, C-type natriuretic peptide, reference compound] | 9.8 ± 0.3 | 0.9±0.1 | 1.3 ± 0.1 | 11.3 ± 1.0 | 0.8±0.1 | 1.2 ± 0.1 | −0.9±0.9 | 10.0 ± 0.9 | 0.7±0.1 | 1.2 ± 0.2 | −1.9±0.5 | increased plasma CLL levels in a dose-dependent manner | did not generate cGMP | significant cGMP generation | 
